Screening results (PubChem)
This is a sample that favours compounds with a hit; in the whole collection about 5.3% have one here.
EphB4 ephrin blk: blocks human EphB4 binding to ephrin-B2. P54760. EphB4 LBD / TNYL-RAW-Alexa532 peptide, fluorescence polarization. inhibition, % at 7 µM. actives 0.15% (n = 97,000). AID 720;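 active means inhibition above the screen-wide mean inhibition plus 3 SD, cut at about 15% in these data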;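 further: 0% = DMSO wells and 100% = excess unlabeled TNYL-RAW peptide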
FAK blocker: FAK (human) kinase inhibition | biochemical FAK kinase activity assay | Q05397 | actives 0.84% (n = 97,000) | inhibition, %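 (tested at 7 µM)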; in the data active means inhibition above about 19%;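 further: 0% = DMSO and 100% = reference compound high control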
PLK1 kinase inh: blocks human PLK1 kinase activity; P53350; recombinant PLK1 kinase, TR-FRET peptide phosphorylation; inhibition, % at 10 µM; actives 0.53% (n = 97,000);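 active means inhibition of 50% or more in the single-concentration screen; inactive means inhibition below 50%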;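 further: 0% = DMSO max control and 100% = H-89 dihydrochloride min control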
Target sequence (P53350 whole entry, looked up): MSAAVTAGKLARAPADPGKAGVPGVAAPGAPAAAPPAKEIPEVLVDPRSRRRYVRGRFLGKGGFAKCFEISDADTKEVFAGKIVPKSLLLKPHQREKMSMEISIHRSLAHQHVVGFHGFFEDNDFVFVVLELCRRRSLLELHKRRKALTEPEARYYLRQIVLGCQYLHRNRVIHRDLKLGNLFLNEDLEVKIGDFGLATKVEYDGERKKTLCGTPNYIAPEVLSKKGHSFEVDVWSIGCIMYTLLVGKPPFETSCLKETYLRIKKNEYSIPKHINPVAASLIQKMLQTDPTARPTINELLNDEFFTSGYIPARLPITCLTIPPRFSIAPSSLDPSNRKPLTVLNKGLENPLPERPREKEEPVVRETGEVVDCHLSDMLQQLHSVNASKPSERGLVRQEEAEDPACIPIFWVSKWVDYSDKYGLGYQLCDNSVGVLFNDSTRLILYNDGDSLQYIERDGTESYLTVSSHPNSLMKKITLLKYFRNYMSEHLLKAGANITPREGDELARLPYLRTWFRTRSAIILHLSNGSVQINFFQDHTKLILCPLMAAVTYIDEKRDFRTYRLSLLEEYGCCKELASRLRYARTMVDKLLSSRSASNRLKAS
PLK1 PBD inh: blocks phosphopeptide binding to human Plk1 polo box domain; inhibition, %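 (tested at about 20 µM)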; actives 0.13% (n = 97,000); Plk1 PBD phosphopeptide binding, fluorescence polarization; P53350; in the data active means inhibition above about 34%, passing the limit was not always enough
HIV Rev-RRE inh: HIV Rev-RRE protein-RNA interaction inhibition; P05866; Rev peptide-RRE RNA binding, FRET; inhibition, % at 8 µM; actives 0.79% (n = 97,000); AID 704;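 active means inhibition above the screen-wide mean plus 3 SD, cut at about 35% in these data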;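 further: 0% = median DMSO wells and 100% = median Neomycin B control wells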
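Assay system: Rev peptide and RRE RNA, both fluorescently labelled; times: 5 min preincubation and 15 min binding, 25 °C; detection: FRET, ex 480 nm, em 540 and 671 nm; read-out basis: % inhibition from 671/540 nm acceptor-to-donor ratio, scaled between controls; benchmarks: DMSO low control, neomycin B high control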
Cav3 T inh: human Cav3.2 channel inhibition, primary screen; actives 4% (n = 100,000); B-score at 10 µM; Cav3.2-expressing cells, Fluo-4 calcium fluorescence FDSS; stronger effect = lower value;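 active means single-dose well whose peak fluorescence ratio is a statistical outlier from its plate by either plate-standardised score or position-corrected B-score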
An asterisk follows results filed as active; . = no result shown; [ ] = remark or other dose.

SMILES	EphB4 ephrin blk	FAK blocker	PLK1 kinase inh	PLK1 PBD inh	HIV Rev-RRE inh	Cav3 T inh
O=S(=O)(NCCCN1CCN(c2ccccc2F)CC1)c1cccc2cccnc12	0	-8	-15	-7	7	-0.33
S=C(NCCC(c1ccccc1)c1ccccc1)Nc1ccc(Cl)cc1	7	4	-9	4	1	-3*
CCOC(=O)c1c(C)[nH]c(C(=O)OCC(=O)Nc2cc(C)c(Cl)cc2OC)c1C	5	2	-11	35	6	0.61
COCCN1C(=O)C(O)=C(C(=O)c2ccco2)C1c1cccc(Oc2ccccc2)c1 (centres undefined)	-2	-2	-11	2	1	-3.8*
O=C(NC(CSSCC(NC(=O)c1ccccc1)C(=O)O)C(=O)O)c1ccccc1 (centres undefined)	.	.	.	.	.	-0.55
CCN1/C(=C/c2ccc3cccc(C)c3[n+]2CC)Sc2ccccc21	0	-3	-55	-222	28	-3.9*
Cc1cc(Br)ccc1OCCCCNC(C)(C)C	-13	-11	-6	-24	0	1.4
CN(C)c1ccc(/C=c2\sc3n(c2=O)CCCN=3)cc1	-1	8	-37	-42	37*	-3.8
CC(C)(C)n1nnnc1C(c1ccc(F)cc1)N(Cc1ccc(F)cc1)Cc1ccco1 (centres undefined)	-3	-4	-5	-11	6	-6.3*
CN(C)S(=O)(=O)N(CC(=O)Nc1ccc2ccccc2c1)c1ccccc1	4	1	-11	-7	7	-9.5*
CCOC(=O)N1CCC(n2c(SCC(=O)NCCC3=CCCCC3)nc3ccccc3c2=O)CC1	15*	11	-5	-9	6	-5.1*
Cc1cc(C)nc(SCC(=O)NCc2ccco2)n1	0	-2	-12	-2	8	.
CC12CC(NC(=O)N1c1cccc(C(=O)NCc3ccc4c(c3)OCO4)c1)c1cc(Cl)ccc1O2 (centres undefined)	2	-3	-6	3	8	-3.7*
COC(=O)c1ccc(NC(=S)N2CCN(Cc3ccccc3)CC2)cc1	-1	2	-2	20	-2	0.26
O=C(CSc1n[nH]c(=O)n1C1CC1)Nc1cc(Cl)ccc1Oc1ccccc1	-8	0	-14	4	9	-6*
Cc1ccccc1OCCN1C(=O)NC2(CCc3ccccc32)C1=O (centres undefined)	-5	-1	-10	4	2	-0.24
CCCCn1nc(NC(=O)c2cccs2)c2cc3ccccc3nc21	4	-2	-16	-18	10	-4*
COc1ccc(CN2CC[C@H]3C=CC[C@@H](C(=O)NCCc4ccccc4)[C@H]3C2=O)cc1OC	.	.	.	.	.	0.18
Cc1nnc(C)n1/N=C/c1cc(Br)cc(Br)c1O	-6	0	-17	11	19	-9.6*
Cn1c(CSCc2ccccc2)nnc1SCC(=O)Nc1nccs1	-6	-3	56*	-2	-1	0.041
CCc1ccc(-c2nc(CN3CCC(C(=O)NCc4ccc(F)cc4)CC3)c(C)o2)cc1	9	1	-8	6	-1	-7.3*
CCOC(=O)c1cnc(SCc2cccc(C)c2)nc1N	6	4	-6	3	12	-4.9*
CC(C)(C)n1nnnc1C(c1cccs1)N(Cc1ccccc1)Cc1cccnc1 (centres undefined)	-15	0	-6	-17	1	-4.6*
CCOC(=O)c1c(-c2ccccc2)csc1NC(=O)CSc1nnnn1C	12	2	-6	-3	10	-3.7
CCc1cc(/C(Cc2ccccn2)=N\O)c(O)cc1O	3	10	-1	15	2	-1.5
SMILES	EphB4 ephrin blk	FAK blocker	PLK1 kinase inh	PLK1 PBD inh	HIV Rev-RRE inh	Cav3 T inh
Cc1ccc2nc(N3C(=O)C(O)=C(C(=O)c4ccco4)C3c3cccs3)sc2c1 (centres undefined)	2	-6	-11	-6	9	-3.1*
Cc1cc(C)nc(N2CCC(C(=O)NCc3ccccc3)CC2)n1	0	0	-10	-5	0	1.2
Cc1c(Cl)c([N+](=O)[O-])nn1CC(=O)NC(C)C1CC2CCC1C2 (centres undefined)	0	0	-2	21	3	-8.2*
Cc1ccc(Cl)cc1NC(=O)CC(O)(C(F)(F)F)C(F)(F)F	5	0	-7	-11	10	-2.7*
O=C(OCC(F)(F)C(F)F)c1ccccc1C(=O)Oc1ccc(F)cc1F	-2	9	1	-7	22	-1.6
CCCCN1CC[C@H]2C=CC[C@@H](C(=O)Nc3nccs3)[C@H]2C1=O	.	.	.	.	.	0.83
Cc1cc(O)c(C(C)C)cc1NC(=O)c1ccc(Cl)cc1	-11	3	-8	20	1	-6.3*
O=C(NC1CCCc2ccccc21)c1cncc(Br)c1 (centres undefined)	5	6	-3	-9	0	1.4
O=C(CSc1nnc(-c2ccc(O)cc2)n1Cc1ccco1)c1ccccc1	-6	2	2	2	12	0.92
CCOc1cc(C2C(C#N)=C(N)OC(C)=C2C(C)=O)c(Br)c(Br)c1OC(C)C (centres undefined)	-2	3	-16	5	19	-5.3*
COc1cccc(NC(=O)N(CCCN2CCOCC2)C(C)c2cc3ccccc3o2)c1 (centres undefined)	-4	2	-4	5	14	0.13
O=C(CSc1nnc(-c2cc3ccccc3cc2O)n1Cc1ccco1)c1ccc(F)cc1	8	5	-6	0	4	-4*
CC(C)CCNC(=O)C12CN(Cc3ccccc3)CC1C(c1cccc([N+](=O)[O-])c1)=NO2 (centres undefined)	-3	1	-12	-9	8	-4.7*
CCC(C)NC(=O)CSc1ncccc1C(=O)O (centres undefined)	1	-3	-12	-1	9	1.8
CC(=O)CC1(O)C(=O)N(Cc2ccccc2)c2ccccc21 (centres undefined)	8	6	-9	-4	10	0.58
Cc1nn(Cc2ccccc2)c2sc(C(=O)N3CCN(Cc4ccc5c(c4)OCO5)CC3)cc12	-3	2	3	13	-6	-4.3*
O=C(CC1(O)C(=O)Nc2ccc(Br)cc21)c1ccc2c(c1)OCO2 (centres undefined)	-4	0	0	-2	2	-0.38
Fc1ccc(C(c2nnnn2C2CCCC2)N2CCc3ccccc32)cc1 (centres undefined)	-6	-1	-8	16	1	.
CCCCN(CCCC)CCNC(=O)CNC(=O)c1cccs1	3	1	-4	4	7	0.053
O=C1c2ccccc2-c2onc3ccc(Oc4ccccc4)c1c23	1	36*	17	-69	64*	0.61
CCCCN(CCCC)c1nc2ccccc2nc1C(C#N)C(=O)NCCCOC (centres undefined)	-4	-6	1	-61	10	-8.1*
CCN(CC)S(=O)(=O)c1cccc(C(=O)Nc2cccc(C)c2)c1	1	1	-4	-12	5	-4.8
O=C(CN(Cc1ccccc1)S(=O)(=O)c1ccc(F)cc1)NCCC1=CCCCC1	-5	-1	-10	-23	4	-3.5
CCOC(=O)C1=C(C)NC2=C(C(=O)CCC2)C1c1cccs1 (centres undefined)	-4	1	-12	10	0	.
COC(=O)c1ccc(C(=O)OC)c(NC(=O)CSc2cccc[n+]2[O-])c1	7	0	-9	-4	6	0.16
